Measurements published in ChEMBL document CHEMBL1122394, “Synthesis of potential anticancer agents. Pyrido[4,3-b][1,4]oxazines and pyrido[4,3-b][1,4]thiazines” (J Med Chem, 1983).

Assays:
L1210 [1] = assay: Antiproliferative activity against lymphoid leukemia L1210 cells after 48 hr exposure.; assay type: functional; settings: Mus musculus, L1210, 48 h; read-out: ID50 (the source's name)
Mus musculus [2] = assay: Increase in life span of mice with lymphocytic leukemia P388 10E6 tumor cell implant (intraperitoneally) at the highest nontoxic dose of 300 mg/kg tested; assay type: functional; settings: P388, ip, route intraperitoneal
Method in brief: (§1)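 Mice bore P388 lymphocytic leukemia. The value is the increase in life span at the highest nontoxic dose tested, with toxicity judged by weight change.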

L1210 [3] = assay: Concentration that causes a mitotic index (fraction of cells in mitosis divided by total cells) of 0.5 for cultured lymphoid leukemia L1210 cells after exposure of 12 hr; assay type: functional, Mus musculus
Method in brief: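 Cultured lymphoid leukemia L1210 cells exposed to agent for 12 h. Mitotic index is the fraction of cells in mitosis over total cells. The value is the agent concentration giving a mitotic index of 0.5.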

Mus musculus [4] = assay: Increase in life span of mice with lymphocytic leukemia P388 10E6 tumor cell implant (intraperitoneally) at the highest nontoxic dose of 150 mg/kg tested; assay type: functional; settings: P388, ip, route intraperitoneal; method in brief: as §1
Mus musculus [5] = assay: Increase in life span of mice with lymphocytic leukemia P388 10E6 tumor cell implant (intraperitoneally) at the highest nontoxic dose of 75 mg/kg tested; assay type: functional; settings: P388, ip, route intraperitoneal; method in brief: as §1
Mus musculus [6] = assay: Increase in life span of mice with lymphocytic leukemia P388 10E6 tumor cell implant (intraperitoneally) at the highest nontoxic dose of 200 mg/kg tested; assay type: functional; settings: P388, ip, route intraperitoneal; method in brief: as §1
Mus musculus [7] = assay: Compound tested for weight change in mice at a dose of 200 mg/kg; Toxic; assay type: toxicity, organism-based; parameters: dose 200 mg/kg; settings: in vivo
Mus musculus [8] = assay: Increase in life span of mice with lymphocytic leukemia P388 10E6 tumor cell implant (intraperitoneally) at the highest nontoxic dose of 100 mg/kg tested; assay type: functional; settings: P388, ip, route intraperitoneal; method in brief: as §1
Mus musculus [9] = assay: Compound tested for weight change in mice at a dose of 400 mg/kg; Toxic; assay type: toxicity, organism-based; parameters: dose 400 mg/kg; settings: in vivo

Row | SMILES | IC50 (L1210 [1]) [µM] | ILS at 300 mg/kg (Mus musculus [2]) [%] | MI0.5 (L1210 [3]) [µM] | further results
1 | CCOC(=O)Nc1cc2c(c(N)n1)N=C(c1cc(OC)c(OC)c(OC)c1)CO2 | > 3 | 0 |  | 
2 | CCOC(=O)Nc1cc2c(c(N)n1)N=C(c1ccc([N+](=O)[O-])cc1)CO2 | > 3 | 0 |  | 
3 | CCOC(=O)Nc1cc2c(c(N)n1)N=C(c1ccccc1)C(C)S2 (stereo not given) | 1.6 |  | 9.6 | ILS at 150 mg/kg (Mus musculus [4]): 10%
4 | CCOC(=O)Nc1cc2c(c(N)n1)N=C(c1cccc(OC)c1)CS2 | 0.53 |  | 2 | ILS at 75 mg/kg (Mus musculus [5]): 3%
5 | CCOC(=O)Nc1cc2c(c(N)n1)N=C(c1ccc(Cl)cc1)CO2 | > 3 | 0 |  | 
6 | CCOC(=O)Nc1cc2c(c(N)n1)N=C(c1ccccc1)C(c1ccccc1)O2 (stereo not given) | 0.88 |  | 3 | ILS at 200 mg/kg (Mus musculus [6]): 2%
7 | CCOC(=O)Nc1cc2oc(=O)c(-c3ccccc3)nc2c(N)n1 | 3 | 0 |  | 
8 | CCOC(=O)Nc1cc2c(c(N)n1)N=C(c1ccccc1)CS2 | 6.1 | 0 | >10 | 
9 | CCOC(=O)Nc1cc2c(c(/N=C/N(C)C)n1)N=C(c1ccccc1)CO2 | 0.31 |  | 0.78 | Toxicity (Mus musculus [7]): Toxic; ILS at 100 mg/kg (Mus musculus [8]): 1%
10 | CCOC(=O)Nc1cc2c(c(N)n1)N=C(c1ccccc1)CO2 | 0.225 |  | 0.56 | ILS at 200 mg/kg (Mus musculus [6]): 80%; ILS at 100 mg/kg (Mus musculus [8]): 44%; Toxicity (Mus musculus [9]): Toxic
11 | CCOC(=O)Nc1cc2c(c(NC(=O)CBr)n1)N=C(c1ccccc1)CO2 | 2.2 |  | 11 | 
12 | CCOC(=O)Nc1cc2c(c(N)n1)N=C(c1ccccc1)C(C)O2 (stereo not given) | 0.11 |  | 0.49 | ILS at 100 mg/kg (Mus musculus [8]): 49%
13 | CCOC(=O)Nc1cc2c(c(N)n1)N=C(c1cc(OC)cc(OC)c1)C(C)O2 (stereo not given) | 1.25 |  | 2.9 | 
14 | CCOC(=O)Nc1cc2c(c(N)n1)N=C(c1ccccc1)C(C)(C)S2 | > 10 |  |  | 
15 | CCOC(=O)Nc1cc2c(c(N)n1)N=C(c1ccc3ccccc3c1)CS2 | 0.58 | 5 | 3 | 
16 | CCOC(=O)Nc1cc2c(c(N)n1)N=C(c1ccc(OC)cc1)CS2 | 0.34 | 3 | 4.9 | 
17 | CCOC(=O)Nc1cc2c(c(N)n1)N=C(c1cccc(OC)c1)CO2 | 0.052 |  | 0.1 | 
